Here are results for two compounds from ChEMBL document CHEMBL1121378, “Lipophilic and hydrophilic esters of 4-acetyl-2-(2-hydroxyethyl)-5,6-bis(4-chlorophenyl)-2H-pyridazin-3-one as antihypertensive agents” (1980).

What all share (assay type): functional
Experiment [1] concerns Rattus norvegicus. Kind of experiment: Antihypertensive activity in spontaneously hypertensive rats was measured as average blood pressure at 4 mg/kg, p.o. after 4 hours of postdose-2. The following applies: route oral. Summed up: (§1)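 SHR model with two successive doses, designated dose 1 and dose 2. Group-average blood pressure in mmHg was recorded before dosing and at 4 h and 24 h after each dose. The route is oral unless marked intra-arterial or subcutaneous. A table footnote marks doses that gave no significant lowering at 4 or 24 h postdose.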

Experiment [2] has as its system Rattus norvegicus. As to the kind of experiment: Antihypertensive activity in spontaneously hypertensive rats was measured as average blood pressure at 4 mg/kg, po after 24 hours of postdose-1. The procedure, abridged:
as §1

Experiment [3] relates to Rattus norvegicus. As to the kind of experiment: Antihypertensive activity in spontaneously hypertensive rats was measured as average blood pressure at 4 mg/kg, po before predose. The procedure, abridged:
as §1

For experiment [4], the system named is Rattus norvegicus. Kind of experiment: Antihypertensive activity in spontaneously hypertensive rats was measured as average blood pressure at 100 mg/kg, p.o. after 24 hours of postdose-1. Particulars: route oral. The procedure, abridged: as §1
Experiment [5] has as its system Rattus norvegicus. As to the kind of experiment: Antihypertensive activity in spontaneously hypertensive rats was measured as average blood pressure at 4 mg/kg, p.o. after 4 hours of postdose-1. Particulars: route oral. Summed up: as §1
Experiment [6] concerns Rattus norvegicus. As to the kind of experiment: Antihypertensive activity in spontaneously hypertensive rats was measured as average blood pressure at 12 mg/kg, p.o. before predose. The following applies: route oral. Summed up: as §1
Experiment [7] relates to Rattus norvegicus. Kind of experiment: Antihypertensive activity in spontaneously hypertensive rats was measured as average blood pressure at 100 mg/kg, p.o. after 4 hours of postdose-2. The following applies: route oral. The procedure, abridged: as §1
Experiment [8] relates to Rattus norvegicus. Kind of experiment: Antihypertensive activity in spontaneously hypertensive rats was measured as average blood pressure at 12 mg/kg, p.o. after 24 hours of postdose-2. Particulars: route oral. Summed up:
as §1

Experiment [9] has as its system Rattus norvegicus. Kind of experiment: Antihypertensive activity in spontaneously hypertensive rats was measured as average blood pressure at 100 mg/kg, p.o. after 4 hours of postdose-1. The following applies: route oral. Summed up: as §1
The subject of experiment [10] is Rattus norvegicus. Kind of experiment: Antihypertensive activity in spontaneously hypertensive rats was measured as average blood pressure at 4 mg/kg, p.o. after 24 hours of postdose-2. Particulars: route oral. The procedure, abridged:
as §1

The subject of experiment [11] is Rattus norvegicus. As to the kind of experiment: Antihypertensive activity in spontaneously hypertensive rats was measured as average blood pressure at 12 mg/kg, p.o. after 24 hours of postdose-1. Particulars: route oral. The procedure, abridged:
as §1

The test system of experiment [12] is Rattus norvegicus. Kind of experiment: Antihypertensive activity in spontaneously hypertensive rats was measured as average blood pressure at 100 mg/kg, p.o. before predose. Particulars: route oral. Summed up: as §1
Experiment [13] concerns Rattus norvegicus. Kind of experiment: Antihypertensive activity in spontaneously hypertensive rats was measured as average blood pressure at 12 mg/kg, p.o. after 4 hours of postdose-1. The following applies: route oral. The procedure, abridged: as §1
The subject of experiment [14] is Rattus norvegicus. Kind of experiment: Antihypertensive activity in spontaneously hypertensive rats was measured as average blood pressure at 12 mg/kg, p.o. after 4 hours of postdose-2. Particulars: route oral. The procedure, abridged:
as §1

The subject of experiment [15] is Rattus norvegicus. Kind of experiment: Antihypertensive activity in spontaneously hypertensive rats was measured as average blood pressure at 100 mg/kg, p.o. after 24 hours of postdose-2. Particulars: route oral. Summed up: as §1
In experiment [16] the test system is Rattus norvegicus. Kind of experiment: Antihypertensive activity in spontaneously hypertensive rats was measured as average blood pressure at 17 mg/kg, p.o. after 24 hours of postdose-2. The following applies: route oral. Summed up:
as §1

Experiment [17] deals with Rattus norvegicus. As to the kind of experiment: Antihypertensive activity in spontaneously hypertensive rats was measured as average blood pressure at 17 mg/kg, p.o. after 24 hours of postdose-1. Particulars: route oral. Summed up:
as §1

The subject of experiment [18] is Rattus norvegicus. As to the kind of experiment: Antihypertensive activity in spontaneously hypertensive rats was measured as average blood pressure at 50 mg/kg, p.o. before predose. The following applies: route oral. The procedure, abridged:
(§2)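 Spontaneously hypertensive rats dosed orally twice. Average blood pressure (mmHg) recorded before dosing and at 4 h and 24 h after the first dose and after the second dose. Postdose values checked for significant lowering against predose.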

The test system of experiment [19] is Rattus norvegicus. As to the kind of experiment: Antihypertensive activity in spontaneously hypertensive rats was measured as average blood pressure at 17 mg/kg, p.o. before predose. Particulars: route oral. The procedure, abridged: as §1
Experiment [20] concerns Rattus norvegicus. Kind of experiment: Antihypertensive activity in spontaneously hypertensive rats was measured as average blood pressure at 17 mg/kg, p.o. after 4 hours of postdose-2. Particulars: route oral. The procedure, abridged:
as §1

Experiment [21] concerns Rattus norvegicus. Kind of experiment: Antihypertensive activity in spontaneously hypertensive rats was measured as average blood pressure at 50 mg/kg, p.o. after 24 hours of postdose-1. The following applies: route oral. The procedure, abridged:
as §2

The subject of experiment [22] is Rattus norvegicus. Kind of experiment: Antihypertensive activity in spontaneously hypertensive rats was measured as average blood pressure at 17 mg/kg, p.o. after 4 hours of postdose-1. The following applies: route oral. Summed up: as §1
For experiment [23], the system named is Rattus norvegicus. Kind of experiment: Antihypertensive activity in spontaneously hypertensive rats was measured as average blood pressure at 50 mg/kg, p.o. after 4 hours of postdose-1. Particulars: route oral. The procedure, abridged: as §2

Each structure is given as a SMILES string.

Take `CC(=O)c1c(-c2ccc(Cl)cc2)c(-c2ccc(Cl)cc2)nn(CCOC(=O)CN)c1=O.Cl`: the BP amounted to 161 mmHg in the experiment with Rattus norvegicus [1]; 189 mmHg in the experiment on Rattus norvegicus [2]; 184 mmHg with Rattus norvegicus [3]; 131 mmHg in the experiment on Rattus norvegicus [4]; 162 mmHg in the experiment with Rattus norvegicus [5]; 199 mmHg in the experiment on Rattus norvegicus [6]. Moreover, the BP in the experiment on Rattus norvegicus [7] is recorded as 124 mmHg; in the experiment with Rattus norvegicus [8] it was 164 mmHg; in the experiment on Rattus norvegicus [9], 138 mmHg; in the experiment on Rattus norvegicus [10], 175 mmHg; in the experiment with Rattus norvegicus [11], 161 mmHg; in the experiment with Rattus norvegicus [12], 178 mmHg. For the same compound, the BP in the experiment on Rattus norvegicus [13] came out at 164 mmHg; with Rattus norvegicus [14], 153 mmHg; with Rattus norvegicus [15], 166 mmHg.
As for `Br.Br.CC(=O)c1c(-c2ccc(Cl)cc2)c(-c2ccc(Cl)cc2)nn(CCOC(=O)C(N)CCCCN)c1=O` (stereo not drawn), the BP in the experiment with Rattus norvegicus [16] is 175 mmHg; in the experiment with Rattus norvegicus [17] it was 162 mmHg; with Rattus norvegicus [18], 231 mmHg; in the experiment on Rattus norvegicus [19] it was 189 mmHg; in the experiment with Rattus norvegicus [20], 143 mmHg; with Rattus norvegicus [21], 173 mmHg. Moreover, the BP with Rattus norvegicus [22] is listed as 165 mmHg; with Rattus norvegicus [23], 179 mmHg.
